Measurements published in ChEMBL document CHEMBL1921792, “Synthesis and anticonvulsant activity of trans- and cis-2-(2,6-dimethylphenoxy)-N-(2- or 4-hydroxycyclohexyl)acetamides and their amine analogs” (Bioorg Med Chem, 2011).
Calls of active or inactive are those of the source.

Tests used:
Mus musculus [1] = organism: Mus musculus; assay: Activation of GABA receptor in mouse cortical neurons assessed as potentiation of GABA-induced effect at 100 umol at -70 mV holding potential by whole-cell patch clamp electrophysiological assay relative to control
Procedure, shortened: (§1)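 Whole-cell patch clamp on primary cultured murine cortical neurons, borosilicate glass electrodes. Responses to GABA, NMDA or kainate were recorded with the compound present, as % of control stimulation. Compound at 100 µmol, holding potential -70 mV. Significance p < 0.05.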

Mus musculus [2] = assay: Anticonvulsant activity in mouse assessed as protection against maximal electric shock-induced seizures at 100 mg/kg, ip after 4 hrs; format: functional, organism-based; parameters: dose 100 mg/kg
Procedure, shortened: (§2)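 Phase I maximal electroshock screen in mice. Compound given ip as a suspension in 0.5% methylcellulose at 30, 100 or 300 mg/kg, tested at 30 min and 4 h. Small groups (1–8); result is number protected/number tested.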

Mus musculus [3] = assay: Anticonvulsant activity against subcutaneous pentylenetetrazole-induced seizures in mouse at 100 mg/kg, ip after 4 hrs; format: functional, organism-based; parameters: dose 100 mg/kg
Procedure, shortened: (§3)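 Phase I screen in mice. Compound given ip as a suspension in 0.5% methylcellulose, read at 30 min and 4 h. Pentylenetetrazole 85 mg/kg in 0.9% NaCl was injected sc into the posterior midline and animals watched ≥30 min. Protection meant no clonic spasm lasting ≥5 s. Groups of 1–8 animals; result is protected/tested.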

Mus musculus [4] = assay: Anticonvulsant activity against subcutaneous pentylenetetrazole-induced seizures in mouse at 300 mg/kg, ip after 0.5 hrs; format: functional, organism-based; parameters: dose 300 mg/kg; procedure, shortened: as §3
Rattus norvegicus [5] = assay: Anticonvulsant activity in rat assessed as protection against maximal electric shock-induced seizures at 30 mg/kg, po after 0.25 hrs; format: functional, organism-based; parameters: dose 30 mg/kg
Procedure, shortened: (§4)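 MES test in rats dosed orally at 30 mg/kg as a suspension in 0.5% methylcellulose, read at 0.25–4 h. Four rats per time point; result is protected/tested.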

Mus musculus [6] = assay: Anticonvulsant activity against subcutaneous pentylenetetrazole-induced seizures in mouse at 30 mg/kg, ip after 0.5 hrs; format: functional, organism-based; parameters: dose 30 mg/kg; procedure, shortened: as §3
Rattus norvegicus [7] = assay: Anticonvulsant activity in fully kindled rat hippocampus assessed as protection against focal seizures at 100 mg/kg, ip after 45 mins; format: functional, organism-based; parameters: dose 100 mg/kg
Procedure, shortened: (§5)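 Rat hippocampus kindled with 50 Hz AC, […] for 1 s, every 0.5 h for 6 h, every other day for 10 days (60 cycles), reaching Racine stage 5. Compound 100 mg/kg ip; seizures re-induced at 15–135 min. Racine score below 3 counts as protection.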

Mus musculus [8] = organism: Mus musculus; assay: Activation of kainate receptor in mouse cortical neurons assessed as potentiation of kainate-induced effect at 100 umol at -70 mV holding potential by whole-cell patch clamp electrophysiological assay relative to control; procedure, shortened: as §1
Mus musculus [9] = assay: Anticonvulsant activity in mouse assessed as protection against maximal electric shock-induced seizures at 90 mg/kg, ip after 0.25 hrs; format: functional, organism-based; parameters: dose 90 mg/kg
Procedure, shortened: (§6)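 Time-to-peak-effect assay: MES protection read at 0.25–4 h after dosing. Mice ip (60–130 mg/kg), rats po (15 or 30 mg/kg) or ip (30 mg/kg). Groups of 4–8; result is protected/tested.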

Rattus norvegicus [10] = assay: Anticonvulsant activity in rat assessed as protection against maximal electric shock-induced seizures at 30 mg/kg, po after 0.5 hrs; format: functional, organism-based; parameters: dose 30 mg/kg; procedure, shortened: as §4
Mus musculus [11] = assay: Anticonvulsant activity in mouse assessed as protection against maximal electric shock-induced seizures at 130 mg/kg, ip after 0.5 hrs; format: functional, organism-based; parameters: dose 130 mg/kg; procedure, shortened: as §6
Mus musculus [12] = assay: Anticonvulsant activity against subcutaneous pentylenetetrazole-induced seizures in mouse assessed as increase in tonic threshold at 106 mg/kg, ip by threshold tonic extension test; format: functional, organism-based; parameters: dose 106 mg/kg
Procedure, shortened: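 Threshold tonic extension test in mice. The compound was given ip, then pentylenetetrazol was infused until the first twitch and the first clonus. PTZ dose was calculated from the infusion speed. Mean of 8 animals ± S.E.M.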

Mus musculus [13] = organism: Mus musculus; assay: Activation of NMDA receptor in mouse cortical neurons assessed as potentiation of NMDA/glycine-induced effect at 100 umol at -70 mV holding potential by whole-cell patch clamp electrophysiological assay relative to control; procedure, shortened: as §1
Mus musculus [14] = assay: Anticonvulsant activity in mouse assessed as protection against maximal electric shock-induced seizures at 130 mg/kg, ip after 0.25 hrs; format: functional, organism-based; parameters: dose 130 mg/kg; procedure, shortened: as §6
N1E-115 [15] = assay: Blockade of voltage-gated sodium channel in mouse N1E-115 cells assessed as stimulation at 100 umol at -60 mV holding potential by whole-cell patch clamp electrophysiological assay relative to control; format: cell-based
Mus musculus [16] = assay: Anticonvulsant activity in mouse assessed as protection against maximal electric shock-induced seizures at 30 mg/kg, ip after 0.5 hrs; format: functional, organism-based; parameters: dose 30 mg/kg; procedure, shortened: as §2
Mus musculus [17] = assay: Anticonvulsant activity in mouse assessed as protection against maximal electric shock-induced seizures at 30 mg/kg, ip after 4 hrs; format: functional, organism-based; parameters: dose 30 mg/kg; procedure, shortened: as §2
N1E-115 [18] = assay: Blockade of voltage-gated sodium channel in mouse N1E-115 cells assessed as stimulation at 100 umol at -90 mV holding potential by whole-cell patch clamp electrophysiological assay relative to control; format: cell-based
Procedure, shortened: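 Whole-cell patch clamp with borosilicate glass electrodes on single cultured N1E-115 neuroblastoma cells. Compound at 100 µmol, holding potential -90 mV. Voltage-dependent sodium current expressed as % of control stimulation (no compound). Results from 5–8 cells averaged with SEM; significance by Student's t-test.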

Mus musculus [19] = assay: Anticonvulsant activity in mouse assessed as protection against maximal electric shock-induced seizures at 300 mg/kg, ip after 4 hrs; format: functional, organism-based; parameters: dose 300 mg/kg; procedure, shortened: as §2
Rattus norvegicus [20] = assay: Anticonvulsant activity in fully kindled rat hippocampus assessed as protection against focal seizures at 100 mg/kg, ip after 15 mins; format: functional, organism-based; parameters: dose 100 mg/kg; procedure, shortened: as §5
Mus musculus [21] = assay: Anticonvulsant activity in mouse assessed as protection against maximal electric shock-induced seizures at 130 mg/kg, ip after 4 hrs; format: functional, organism-based; parameters: dose 130 mg/kg; procedure, shortened: as §6
Mus musculus [22] = assay: Anticonvulsant activity against subcutaneous pentylenetetrazole-induced seizures in mouse at 30 mg/kg, ip after 4 hrs; format: functional, organism-based; parameters: dose 30 mg/kg; procedure, shortened: as §3
Mus musculus [23] = assay: Anticonvulsant activity in mouse assessed as protection against maximal electric shock-induced seizures at 130 mg/kg, ip after 2 hrs; format: functional, organism-based; parameters: dose 130 mg/kg; procedure, shortened: as §6
Mus musculus [24] = assay: Anticonvulsant activity against subcutaneous pentylenetetrazole-induced seizures in mouse at 100 mg/kg, ip after 0.5 hrs; format: functional, organism-based; parameters: dose 100 mg/kg; procedure, shortened: as §3
Rattus norvegicus [25] = assay: Anticonvulsant activity in rat assessed as protection against maximal electric shock-induced seizures at 30 mg/kg, po after 4 hrs; format: functional, organism-based; parameters: dose 30 mg/kg; procedure, shortened: as §4
Mus musculus [26] = assay: Anticonvulsant activity against subcutaneous pentylenetetrazole-induced seizures in mouse at 300 mg/kg, ip after 4 hrs; format: functional, organism-based; parameters: dose 300 mg/kg; procedure, shortened: as §3
Rattus norvegicus [27] = assay: Anticonvulsant activity in rat assessed as protection against maximal electric shock-induced seizures at 30 mg/kg, po after 2 hrs; format: functional, organism-based; parameters: dose 30 mg/kg; procedure, shortened: as §4
Mus musculus [28] = assay: Anticonvulsant activity in mouse assessed as protection against maximal electric shock-induced seizures at 300 mg/kg, ip after 0.5 hrs; format: functional, organism-based; parameters: dose 300 mg/kg; procedure, shortened: as §2
Mus musculus [29] = assay: Anticonvulsant activity in mouse assessed as protection against maximal electric shock-induced seizures at 100 mg/kg, ip after 0.5 hrs; format: functional, organism-based; parameters: dose 100 mg/kg; procedure, shortened: as §2
Rattus norvegicus [30] = assay: Anticonvulsant activity in rat assessed as protection against maximal electric shock-induced seizures at 30 mg/kg, po after 1 hr; format: functional, organism-based; parameters: dose 30 mg/kg; procedure, shortened: as §4
[31] = Neurotoxicity in ip dosed mouse assessed as inability to maintain equilibrium on rotarod by rotarod test; format: toxicity, organism-based; conditions: in vivo
Procedure, shortened: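 Mice dosed ip with a suspension in 0.5% methylcellulose, then placed on a 1 inch knurled plastic rod rotating at 6 rpm. Toxicity = failure to keep equilibrium for at least 1 min in each of three trials.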

Mus musculus [32] = assay: Anticonvulsant activity in ip dosed mouse assessed as protection against maximal electric shock-induced seizures; format: functional; conditions: Mus musculus, ip; read-out: ED50
Rattus norvegicus [33] = assay: Anticonvulsant activity in po dosed rat assessed as protection against maximal electric shock-induced seizures; format: functional
Rattus norvegicus [34] = organism: Rattus norvegicus; assay: Protective index, ratio of TD50 for neurotoxicity in rat to ED50 for inhibition of maximal electroshock-induced seizures in rat; format: functional
Mus musculus [35] = organism: Mus musculus; assay: Protective index, ratio of TD50 for neurotoxicity in mouse to ED50 for inhibition of maximal electroshock-induced seizures in mouse; format: functional
[36] = Neurotoxicity in po dosed rat assessed as neurological deficit […]; format: toxicity, organism-based; conditions: in vivo
Procedure, shortened: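 Rats dosed orally with a suspension in 0.5% methylcellulose. Neurological deficit judged by ataxia and loss of placing response and muscle tone.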

Cc1cccc(C)c1OCC(=O)NC1CCCCC1O (racemic; 1)
Activity (Mus musculus [1]): 179% | Activity (Mus musculus [2]): inactive | Activity (Mus musculus [3]): inactive | Activity (Mus musculus [4]): Active | Activity (Rattus norvegicus [5]): Active | Activity (Mus musculus [6]): inactive | Activity (Rattus norvegicus [7]): Active | Activity (Mus musculus [8]): 98% | Activity (Mus musculus [9]): Active | Activity (Rattus norvegicus [10]): Active | Activity (Mus musculus [11]): Active | Activity (Mus musculus [12]): Active | Activity (Mus musculus [13]): 104% | Activity (Mus musculus [14]): Active | Activity (N1E-115 [15]): 39% | Activity (Mus musculus [16]): inactive | Activity (Mus musculus [17]): inactive | Activity (N1E-115 [18]): 85% | Activity (Mus musculus [19]): inactive | Activity (Rattus norvegicus [20]): Active | Activity (Mus musculus [21]): inactive | Activity (Mus musculus [22]): inactive | Activity (Mus musculus [23]): inactive

Cc1cccc(C)c1OCC(=O)NC1CCCCC1O (racemic; 4)
Activity (Mus musculus [2]): inactive | Activity (Mus musculus [3]): inactive | Activity (Mus musculus [24]): inactive | Activity (Mus musculus [4]): inactive | Activity (Mus musculus [6]): inactive | Activity (Rattus norvegicus [10]): inactive | Activity (Mus musculus [16]): inactive | Activity (Rattus norvegicus [25]): inactive | Activity (Mus musculus [17]): inactive | Activity (Mus musculus [19]): inactive | Activity (Mus musculus [26]): inactive | Activity (Rattus norvegicus [27]): inactive | Activity (Mus musculus [28]): Active | Activity (Mus musculus [22]): inactive | Activity (Mus musculus [29]): inactive | Activity (Rattus norvegicus [30]): inactive

O=C1NC(=O)C(c2ccccc2)(c2ccccc2)N1 [PHENYTOIN]
TD50 [31]: 34.5 mg/kg | ED50 (Mus musculus [32]): 6.48 mg/kg | ED50 (Rattus norvegicus [33]): 32.2 mg/kg | Ratio TD50/ED50 (Rattus norvegicus [34]): >22 | Ratio TD50/ED50 (Mus musculus [35]): 6.6 | TD50 [36]: > 500 mg/kg | Activity (N1E-115 [18]): 78%
